# Measurements as given in ChEMBL document CHEMBL4020840, “Synthesis and Biological Evaluation of Selenium-Containing 4-Anilinoquinazoline Derivatives as Novel Antimitotic Agents” (J Med Chem, 2018).
# Active and inactive are the calls of the source. No cut-off for these calls is given here.
# Legend:
# LoVo = experiment: Growth inhibition of human LoVo cells after 48 hrs by MTT assay; assay type: functional, cell-based
# Method in brief: (§1)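 MTT assay: log-phase cells plated at 5 × 10³/well for 24 h, then exposed to a range of test concentrations for 48 h. MTT (5 mg/mL) added for 4 h, formazan dissolved in DMSO, absorbance read at 570 nm. IC50 is the concentration giving 50% growth inhibition, from dose-response curves; at least three independent experiments, mean ± SE.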
# A549 [1] = experiment: Growth inhibition of human A549 cells after 48 hrs by MTT assay; assay type: functional, cell-based; settings: A549, 48 h
# MDA-MB-231 = experiment: Growth inhibition of human MDA-MB-231 cells after 48 hrs by MTT assay; assay type: functional, cell-based; settings: MDA-MB-231, 48 h; method in brief: as §1
# HCT-116 = experiment: Growth inhibition of human HCT116 cells after 48 hrs by MTT assay; assay type: functional, cell-based; settings: HCT-116, 48 h; method in brief: as §1
# RKO = experiment: Growth inhibition of human RKO cells after 48 hrs by MTT assay; assay type: functional, cell-based; method in brief: as §1
# HepG2 = experiment: Growth inhibition of human HepG2 cells after 48 hrs by MTT assay; assay type: functional, cell-based; settings: HepG2, 48 h; method in brief: as §1
# A549/CDDP = experiment: Growth inhibition of human A549/CDDP cells after 48 hrs by MTT assay; assay type: functional, cell-based; method in brief: as §1
# MGC-803 = experiment: Antiproliferative activity against human MGC803 cells after 48 hrs by MTT assay; assay type: functional, cell-based; settings: MGC-803, 48 h; method in brief: as §1
# MCF7 = experiment: Antiproliferative activity against human MCF7 cells after 48 hrs by MTT assay; assay type: functional, cell-based; settings: MCF7, 48 h; method in brief: as §1
# [2] = Inhibition of porcine brain tubulin polymerization measured every 60 secs for 90 mins by DAPI staining based fluorescence assay; parameters: species or system Sus scrofa
# Method in brief: (§2)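 Purified tubulin was tested in a kit assay. Final buffer: 80 mM PIPES sesquisodium (pH 6.9), 2.0 mM MgCl₂, 0.5 mM EGTA, 1 mM GTP, 10.2% glycerol. Compound (0.1–10 μM) was prewarmed at 37 °C for 1 min before tubulin was added. DAPI reporter fluorescence (ex 340 / em 410 nm) was read every 60 s for 90 min. Area under the curve gave percent inhibition versus control and the IC50.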
# [3] = Selectivity index, ratio of IC50 for human LO2 cells to IC50 for human A549 cells; assay type: functional
# Method in brief: (§3)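 MTT assay in normal cells and A549: seeding at 5 × 10³ cells/well for 24 h, 48 h compound exposure, then 5 mg/mL MTT for 4 h, DMSO solubilisation and absorbance at 570 nm. IC50 values came from dose–response curves of at least three independent experiments. Selectivity ratio = IC50 in normal cells / IC50 in A549.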
# L02 = experiment: Antiproliferative activity against human LO2 cells after 48 hrs by MTT assay; assay type: cell-based; settings: L02, 48 h; method in brief: as §1
# [4] = Selectivity index, ratio of IC50 for HLF to IC50 for human A549 cells; method in brief: as §3
# [5] = Antiproliferative activity against HLF after 48 hrs by MTT assay; assay type: cell-based; settings: Homo sapiens; method in brief: as §1
# [6] = Growth inhibition of human HepG2/DOX cells after 48 hrs by MTT assay; assay type: functional, cell-based; method in brief: as §1
# [7] = Selectivity index, ratio of IC50 for human BJ cells to IC50 for human A549 cells; assay type: functional; method in brief: as §3
# BJ = experiment: Antiproliferative activity against human BJ cells after 48 hrs by MTT assay; assay type: cell-based; method in brief: as §1
# HeLa = experiment: Antiproliferative activity against human HeLa cells after 48 hrs by MTT assay; assay type: functional, cell-based; method in brief: as §1
# [8] = Resistance factor, ratio of IC50 for human A549/CDDP cells to IC50 for human A549 cells; assay type: functional
# Method in brief: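 MTT assay: log-phase cells were seeded at 5 × 10³/well for 24 h, then exposed to a concentration series for 48 h. MTT (5 mg/mL) was added for 4 h, formazan was dissolved in DMSO, and A570 was read. IC50 values came from dose–response curves of at least three independent experiments. Resistance factor = IC50 in the resistant line / IC50 in the parental sensitive line.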
# Sus scrofa = species: Sus scrofa; experiment: Inhibition of porcine brain tubulin polymerization at 7.5 uM measured every 60 secs for 90 mins by DAPI staining based fluorescence assay relative to control; method in brief: as §2
# A549 [9] = experiment: Antimigratory activity against human A549 cells assessed as suppression of wound healing at 4 nM after 24 hrs by phase contrast microscopic method; assay type: functional, cell-based
# Method in brief: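 Scratch wound assay: A549 plated at 5 × 10⁴ cells/dish and grown 24 h before scraping with a 10 μL tip. Medium then swapped to serum-free DMEM containing compound (4 nM) for 24 h. After a PBS wash, wound images taken at 0 and 24 h; at least three independent experiments.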
Structure (SMILES),IC50 (LoVo) [nM],IC50 (A549 [1]) [nM],IC50 (MDA-MB-231) [nM],IC50 (HCT-116) [nM],IC50 (RKO) [nM],IC50 (HepG2) [nM],also measured
C[Se]c1ccc(N(C)c2nc(C)nc3ccccc23)cc1Cl,3,2,7,5,4,4,
COc1ccc(N(C)c2nc(C)nc3ccccc23)cc1OCCC[Se]C#N,921,382,815,852,799,1040,
COc1ccc(N(C)c2nc(C)nc3ccccc23)cc1C(=O)OCCCCC[Se]C#N,714,592,851,551,356,667,
COc1ccc(N(C)c2nc(C)nc3ccccc23)cc1 [VERUBULIN],8,3,8,4,3,5,IC50 (A549/CDDP): 9 nM; IC50 (MGC-803): 8 nM; IC50 (MCF7): 11 nM; IC50 [2]: 2740 nM; Ratio IC50 [3]: 6.5; IC50 (L02): 13 nM; Ratio IC50 [4]: 9; IC50 [5]: 18 nM; IC50 [6]: 11 nM; Ratio IC50 [7]: 7.5; IC50 (BJ): 15 nM; IC50 (HeLa): 5 nM; Ratio IC50 [8]: 3
[2H]C([2H])([2H])c1nc(N(C)c2ccc([Se]C)cc2)c2ccccc2n1,5,3,9,3,8,5,
COc1ccc(N(C)c2nc(C)nc3ccccc23)cc1,,,,,,,inhibition (Sus scrofa): 77.6%; Activity (A549 [9]): Active
COc1ccc(/C=C\c2cc(OC)c(OC)c(OC)c2)cc1O [COMBRETASTATIN A4],,,,,,9,IC50 (A549/CDDP): 17 nM; IC50 [6]: 27 nM
COc1ccc(N(C)c2nc(C)nc3ccccc23)cc1OCCCCCC[Se]C#N,8580,5520,3550,6180,1540,4890,
Cc1nc(N(C)c2ccc([Se]C#N)c(F)c2)c2ccccc2n1,13,4,6,20,8,37,
COc1ccc(N(C)c2nc(C)nc3ccccc23)cc1C(=O)OCCCC[Se]C#N,1080,155,554,662,1020,975,
COc1ccc(N(C)c2nc(C)nc3ccccc23)cc1[Se]C,3,11,10,28,11,17,
Cc1nc(N(C)c2ccc([Se]C#N)c(Cl)c2)c2ccccc2n1,12,7,9,12,11,12,
COc1ccc(N(C)c2nc(C)nc3ccccc23)cc1OCCCCC[Se]C#N,5210,2440,4410,256,3560,5210,
COc1ccc(N(C)c2nc(C)nc3ccccc23)cc1C[Se]C#N,277,98,153,113,316,1110,
C[Se]c1ccc(N(C)c2nc(C3CC3)nc3ccccc23)cc1,11,13,18,15,21,32,
COc1cccc2c1C(=O)c1c(O)c3c(c(O)c1C2=O)C[C@@](O)(C(=O)CO)C[C@@H]3O[C@H]1C[C@H](N)[C@H](O)[C@H](C)O1 [DOXORUBICIN],,2900,,,,1890,IC50 (A549/CDDP): 4590 nM; IC50 [6]: > 10000 nM; Ratio IC50 [8]: 1.58
CN(c1ccc([Se]C#N)cc1)c1nc(C2CC2)nc2ccccc12,11,12,29,62,51,41,
